Series [1] in a line: AUC in Sprague-Dawley rat at 5.0 mg/kg, iv. The class given is ADME, organism-based. Further details: dose 5 mg/kg, route intravenous. As to conditions: plasma. The gist of the method:
(§1)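 Discrete or cassette (n-in-1) dosing, given intravenously and orally. Sprague–Dawley rats received 5.0 mg/kg iv and 8.0 mg/kg po; beagle dogs received 2.0 mg/kg iv and 8.0 mg/kg po. Three animals per dosing group; averaged values reported. AUC is reported in nM h.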

Series [2] is described as follows: Tmax in Beagle dog at 8.0 mg/kg, po. Conditions: in vivo.
The nature of series [3]: Clearance in Sprague-Dawley rat at 5.0 mg/kg, iv. The class given is ADME, organism-based. More on the design: dose 5 mg/kg, route intravenous. As to conditions: in vivo. The procedure, abridged: as §1
Series [4] can be described thus: Tmax in Sprague-Dawley rat at 8.0 mg/kg, po. Further details: dose 8 mg/kg, route oral. The class given is ADME, organism-based. As to conditions: in vivo. The gist of the method:
as §1

Series [5] in a line: AUC in Sprague-Dawley rat at 8.0 mg/kg, po. The class given is ADME, organism-based. Further details: dose 8 mg/kg, route oral. As to conditions: plasma. The procedure, abridged: as §1
Series [6] can be described thus: Half life in Beagle dog at 8.0 mg/kg, po. Conditions: in vivo.
Series [7] is described as follows: Apparent permeability across human Caco-2 cells. The class given is ADME, cell-based. The procedure, abridged:
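Apparent permeability measured across Caco-2 cell monolayers in the apical-to-basolateral (A→B) direction.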

Series [8] in a line: Half life in Sprague-Dawley rat at 5.0 mg/kg, iv. The class given is ADME, organism-based. More on the design: dose 5 mg/kg, route intravenous. As to conditions: in vivo. The procedure, abridged: as §1
A short description of series [9]: Protein binding in dog serum. The class given is ADME, cell-free, Canis lupus familiaris.
Series [10] in a line: Protein binding in rat serum. The class given is ADME, cell-free.
The target of the next series is Stromelysin-2 (Homo sapiens, UniProt P09238). The experiment in a line: Inhibition of MMP10. The procedure, abridged: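 MMP Ki values come from a single determination.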
Chain of Stromelysin-2 (P09238 whole entry): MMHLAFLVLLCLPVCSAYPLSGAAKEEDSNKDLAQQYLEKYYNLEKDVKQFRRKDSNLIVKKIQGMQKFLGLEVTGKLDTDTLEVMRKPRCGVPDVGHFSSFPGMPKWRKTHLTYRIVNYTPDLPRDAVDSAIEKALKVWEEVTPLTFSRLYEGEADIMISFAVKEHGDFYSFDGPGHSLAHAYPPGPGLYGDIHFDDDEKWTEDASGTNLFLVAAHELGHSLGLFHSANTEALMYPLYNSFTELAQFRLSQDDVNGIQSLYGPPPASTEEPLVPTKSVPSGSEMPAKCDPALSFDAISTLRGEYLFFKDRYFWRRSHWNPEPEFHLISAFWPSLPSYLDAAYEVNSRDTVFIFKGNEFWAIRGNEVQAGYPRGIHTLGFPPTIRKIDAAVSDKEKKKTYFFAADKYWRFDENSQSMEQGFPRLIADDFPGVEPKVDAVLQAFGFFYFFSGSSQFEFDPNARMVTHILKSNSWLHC
The subject of the next series is Blood. Description: Reduction of LPS-induced TNFalpha in human whole blood. The class given is functional, tissue-based. The gist of the method: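 LPS-induced TNF-α production in human whole blood; suppression of TNF-α measured.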
A short description of series [11]: Oral bioavailability in Sprague-Dawley rat at 8.0 mg/kg. The class given is ADME, organism-based. Conditions: in vivo. The procedure, abridged:
as §1

The nature of series [12]: Half life in Sprague-Dawley rat at 8.0 mg/kg, po. The class given is ADME, organism-based. More on the design: dose 8 mg/kg, route oral. As to conditions: in vivo. The gist of the method:
as §1

Series [13] in a line: Protein binding in human serum. The class given is ADME, cell-free.
Series [14] can be described thus: Oral bioavailability in Beagle dog at 8.0 mg/kg, po. As to conditions: in vivo.
In series [15] the target is T1, A disintegrin and metalloproteinase with thrombospondin motifs 5 (Homo sapiens, UniProt Q9UNA0).
T1 sequence (Q9UNA0 whole entry): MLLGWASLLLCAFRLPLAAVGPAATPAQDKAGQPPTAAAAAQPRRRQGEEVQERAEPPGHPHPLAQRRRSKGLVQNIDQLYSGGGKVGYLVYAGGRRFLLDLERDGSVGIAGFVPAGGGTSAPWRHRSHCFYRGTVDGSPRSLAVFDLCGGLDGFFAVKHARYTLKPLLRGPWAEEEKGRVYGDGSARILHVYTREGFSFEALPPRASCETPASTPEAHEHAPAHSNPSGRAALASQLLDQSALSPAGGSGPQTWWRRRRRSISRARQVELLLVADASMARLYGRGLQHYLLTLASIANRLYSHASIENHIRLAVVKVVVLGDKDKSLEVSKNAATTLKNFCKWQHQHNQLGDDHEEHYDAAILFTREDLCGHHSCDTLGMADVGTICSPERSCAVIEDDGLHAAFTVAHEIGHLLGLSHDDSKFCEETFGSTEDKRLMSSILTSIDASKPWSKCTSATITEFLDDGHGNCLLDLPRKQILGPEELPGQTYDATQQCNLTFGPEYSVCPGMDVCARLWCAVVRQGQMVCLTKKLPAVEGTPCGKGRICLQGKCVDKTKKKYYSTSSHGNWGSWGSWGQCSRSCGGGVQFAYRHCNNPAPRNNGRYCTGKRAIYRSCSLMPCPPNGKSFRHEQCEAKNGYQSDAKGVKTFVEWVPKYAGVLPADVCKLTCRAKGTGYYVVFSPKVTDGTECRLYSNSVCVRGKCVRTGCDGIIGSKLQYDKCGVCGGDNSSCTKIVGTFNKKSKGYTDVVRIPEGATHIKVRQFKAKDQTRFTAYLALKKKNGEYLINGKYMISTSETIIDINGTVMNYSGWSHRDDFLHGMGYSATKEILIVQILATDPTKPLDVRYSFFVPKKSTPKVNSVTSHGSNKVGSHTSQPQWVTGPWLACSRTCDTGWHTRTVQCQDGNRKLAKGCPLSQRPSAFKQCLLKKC
Description: Inhibition of ADAMTS5.

Series [16] is described as follows: AUC in Beagle dog at 8.0 mg/kg, po. Conditions: plasma.
The nature of series [17]: Clearance in Beagle dog at 2.0 mg/kg, iv. The class given is ADME, organism-based, Canis lupus familiaris. More on the design: dose 2 mg/kg, route intravenous. As to conditions: in vivo. The gist of the method:
as §1

Series [18] in a line: Volume of distribution at steady state in Sprague-Dawley rat at 5.0 mg/kg, iv. The class given is ADME, organism-based. More on the design: dose 5 mg/kg, route intravenous. Conditions: in vivo, read-out: Vdss. The gist of the method: as §1
Series [19] is described as follows: AUC in Beagle dog at 2.0 mg/kg, iv. The class given is ADME, organism-based, Canis lupus familiaris. As to conditions: plasma. More on the design: dose 2 mg/kg, route intravenous. The gist of the method: as §1
A further series has as its system Mus musculus. Description: Reduction of LPS-induced TNFalpha level in orally dosed mouse after 1 hr. The class given is functional. Conditions: po. The procedure, abridged:
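Mouse LPS endotoxemia model. LPS and test compound in vehicle were given together by oral gavage at t = 0 h, across several doses. Mice were euthanized 1 h post dose, blood was taken by cardiac puncture, and plasma TNF-α was measured. ED50 was calculated from the dose response.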

A short description of series [20]: Half life in Beagle dog at 2.0 mg/kg, iv. The class given is ADME, organism-based, Canis lupus familiaris. Further details: dose 2 mg/kg, route intravenous. As to conditions: in vivo. The gist of the method:
as §1

A short description of series [21]: Volume of distribution at steady state in Beagle dog at 2.0 mg/kg, iv. The class given is ADME, organism-based, Canis lupus familiaris. Further details: dose 2 mg/kg, route intravenous. As to conditions: in vivo, read-out: Vdss. The gist of the method:
as §1

Here are results for one compound from ChEMBL document CHEMBL1141492, “Potent, exceptionally selective, orally bioavailable inhibitors of TNF-alpha Converting Enzyme (TACE): novel 2-substituted-1H-benzo[d]imidazol-1-yl)methyl)benzamide P1' substituents” (Bioorg Med Chem Lett, 2008).

Structures are written as SMILES.

As usually defined, the AUC is the area under the concentration-time curve, a measure of exposure. Read a low AUC as less exposure. For orientation: Tmax means the time at which the peak concentration occurs. As a reminder, the clearance is the volume of plasma or blood freed of the substance per unit of time. A low value points to inefficient removal. One may read the half-life as the time in which the quantity being followed falls by half. Low values mean fast loss, high ones slow loss. By Papp is commonly meant the rate of passage across a membrane or cell layer, normalised by area and donor concentration. By fraction unbound is commonly meant the share of the substance not bound to proteins or other matrix. Low readings indicate little free substance, high ones much free substance. The IC50 is the concentration needed to halve the response being measured. Read a high IC50 as weaker potency. As a reminder, the bioavailability is the share of a dose that reaches the circulation, judged against a reference dose that is usually intravenous. By Ki is commonly meant a measure of affinity in units of concentration, obtained from inhibition or displacement. Lower therefore signals higher affinity. By ED50 is commonly meant the dose that gives a 50% effect, or the effect in half of the subjects.

In the case of `O=C(N[C@@H]1CCOC[C@@H]1C(=O)NO)c1ccc(Cn2c(C(F)(F)F)nc3ccccc32)cc1`, the AUC in series [1] is 6.85 µM·h; in series [5], 5.84 µM·h; in [16], 39.5 µM·h; in series [19], 9.97 µM·h. Further, the Tmax in series [2] was determined as 0.5 h; in series [4], 0.3 h. The clearance in [3] is 26.7 mL/min/kg; in [17], 10 mL/min/kg. In addition, the half-life in [6] was 4.8 h; in series [8] it was 3.5 h; in [12], 2.4 h; in [20], 4.2 h. Also, the apparent permeability (Papp) in series [7] is 0.7 ×10⁻⁶ cm/s. Besides, the fraction unbound in [9] was 0.2; in series [10], 0.2; in series [13] it was 0.21. The IC50 at Stromelysin-2 was greater than 10000 nM; with Blood it was 232 nM. The values for the bioavailability in series [11] and in series [14] were 53% and 99%, respectively. The Ki in [15] was 1000 nM. The figures for the Vd in [18] and in [21] were 1.5 L/kg and 1 L/kg, respectively. This compound also had an ED50 in the series on Mus musculus of 1.9 mg/kg.
